D1 mod: allosteric modulators of human D1 dopamine receptor | P21728 | HEK293 D1, CRE-luciferase, dopamine EC30 potentiation; actives deviate in either direction | B-score at 10 µM | hit rate 5.9% among 58,000 | AID 641;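 active = luminescence count or its row- and column-corrected plate score outside the 99.7% band of the plate's sample wells, on either side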
M1 antagonist: blocks the rat M1 muscarinic receptor response to acetylcholine. P08482. CHO-M1 cells, Fluo-4 calcium, ACh EC80 antagonist mode; hits give low values. B-score at 10 µM. hit rate 3.4% among 64,000. AID 628;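 active = calcium fluorescence response, raw or row-and-column corrected B-score, differing from the plate sample mean either way at a set confidence level, mostly lower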
Target sequence (P08482 whole entry, looked up): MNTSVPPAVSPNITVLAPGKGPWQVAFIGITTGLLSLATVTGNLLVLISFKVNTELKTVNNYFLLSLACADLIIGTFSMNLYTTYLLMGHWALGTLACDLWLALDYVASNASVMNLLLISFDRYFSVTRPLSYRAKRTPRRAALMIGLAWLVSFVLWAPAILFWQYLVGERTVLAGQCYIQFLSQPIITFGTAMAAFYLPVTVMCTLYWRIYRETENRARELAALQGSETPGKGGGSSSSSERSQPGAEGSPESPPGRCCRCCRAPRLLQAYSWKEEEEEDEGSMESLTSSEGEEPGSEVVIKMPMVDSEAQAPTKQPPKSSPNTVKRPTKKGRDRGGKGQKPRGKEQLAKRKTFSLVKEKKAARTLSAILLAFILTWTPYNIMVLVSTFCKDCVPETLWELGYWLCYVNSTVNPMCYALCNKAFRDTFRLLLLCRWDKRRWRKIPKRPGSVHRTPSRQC
mHtt clearance: compounds clearing mutant huntingtin protein; inhibition, % at 1.5 µM; AID 853; HeLa Exon1htt(103Q)mCFP, aggregate imaging; zero = plate's median compound well; hit rate 0.42% among 47,000;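 active = inhibition of aggregate fluorescence above about 70%, also judged a hit by eye on the cell image, limit read from the data, passing the limit was not always enough; inconclusive = no rule stated for this call; inactive = not judged a hit on image review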;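 note: cells exposed to compound for three days before fixation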
M1 agonist: activates the M1 muscarinic receptor. AID 626. CHO-M1 cells, Fluo-4 calcium fluorescence, agonist mode; hits give high values. B-score at 10 µM. hit rate 3% among 64,000;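 active = fluorescence rise, raw or as B-score row- and column-corrected plate score, outside the 99.7% band of its plate's samples, either direction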
AP complement: orthogonal test for alternative complement pathway inhibitors; Human serum alternative complement pathway, LPS-coated ELISA, C3 deposition; tested in compound mixtures; inhibition, % at 5 µM; hit rate 0.08% among 62,000; AID 1235;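 active = inhibition above 30% in each of the two pooled mixtures holding the compound, so the lower value exceeds 30%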
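Assay system: Human serum alternative complement pathway, C3 deposition on LPS-coated wells | Incubation: 1 h serum-compound exposure at 37 °C | Doses: 5 µM per compound in ten-compound mixtures | Read-out: Percent inhibition | Technique: ELISA with HRP anti-human C3 antibody, TMB substrate, absorbance 450 nm | Replication: Two pool placements per compound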
M1 ag confirm: rat M1 muscarinic agonism, confirmation. shares compounds with M1 agonist. CHO-M1 cells, Fluo-4 calcium fluorescence, agonist mode; actives lie on both sides. fluorescence change (max-min) at 10 µM. hit rate 19% among 1,700;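 active = fluorescence change differs from the solvent-only DMSO control mean at a set confidence level in both duplicate runs; inconclusive = differs from solvent-only control mean in just one of two runs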;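 note: an EC20 dose of acetylcholine follows compound addition during the same imaging run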
M4 ag counter: rat M4 muscarinic agonism, M1 counter-screen; shares compounds with M1 agonist; hit rate 9% among 1,700; CHO M4/Gqi5 cells, Fluo-4 calcium fluorescence, agonist mode; actives lie on both sides; fluorescence change (max-min) at 10 µM;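 active = fluorescence change differing from the plate's solvent-only control wells at 99.7% confidence in both duplicates, whether higher or lower; inconclusive = differs from solvent controls in only one of two duplicates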
Of the large screens only hits and unclear results are named; the others gave an inactive call (follow-up assays come after a bar, where shown). Sampled rows, rich in hits. Any-hit rate of the full collection: about 9%.

CCCCC(=O)Nc1ccc(N2CCN(C(=O)CC)CC2)cc1	none (no result: mHtt clearance)
O=C(CSc1nnc(-c2ccccc2)n1Cc1ccco1)Nc1ccc2c(c1)OCCO2	M1 agonist 3.5 (no result: mHtt clearance) | M1 ag confirm inactive | M4 ag counter inactive
O=C1CCCN1CCCNc1ncnc2c1cnn2-c1ccc(Cl)cc1	M1 agonist 3.1 (no result: mHtt clearance) | M1 ag confirm inactive | M4 ag counter inactive
Cc1ccccc1OCc1nc(-c2ccccc2)no1	M1 agonist -2.43 | M1 ag confirm inactive | M4 ag counter inactive
CC(C)N1CCc2c(sc(N)c2C#N)C1	none (no result: mHtt clearance, AP complement)
CCOC(=O)C(CC)n1nc(C)n2c(cc3occc32)c1=O (centres undefined)	none (no result: D1 mod, M1 antagonist, M1 agonist, AP complement)
Cn1c(=O)c2c(nc(N3CCN(Cc4ccccc4)CC3)n2CCCc2ccccc2)n(C)c1=O	M1 agonist 4.17 | M1 ag confirm inactive | M4 ag counter inactive
COC(=O)CSc1nnc(CNc2ccc(Cl)cc2)n1-c1ccccc1	none (no result: D1 mod, M1 antagonist, M1 agonist, AP complement)
CCOC(=O)Cc1csc(NC(=O)COc2ccc(N(C)S(=O)(=O)c3cccs3)cc2)n1	M1 agonist 6.24 (no result: mHtt clearance) | M1 ag confirm inconclusive | M4 ag counter inactive
CCN1C/C(=C\c2cccc(C)c2)c2nc3ccccc3c(C(=O)O)c2C1	none (no result: D1 mod, M1 antagonist, M1 agonist, AP complement)
Cn1nc(C(=O)N2CCN(S(=O)(=O)c3ccccc3)CC2)c2ccccc2c1=O	none (no result: mHtt clearance)
CCOCCn1c(N(C)Cc2ccccc2)nc2c1c(=O)[nH]c(=O)n2C	none (no result: D1 mod, mHtt clearance)
CCN1C(=S)SC(=O)C1=C1C=C(C)N(Cc2ccco2)C(C)=C1	M1 agonist 27 (no result: mHtt clearance) | M1 ag confirm 135 | M4 ag counter 234
Clc1ccc2[nH]c3c(NCC4CCCO4)ncnc3c2c1 (centres undefined)	M1 agonist 7.7 (no result: mHtt clearance) | M1 ag confirm inactive | M4 ag counter inactive
O=C(c1ncc[nH]1)c1ccco1	M1 agonist 3.55 (no result: mHtt clearance) | M1 ag confirm inactive | M4 ag counter inactive
COc1cc2c(cc1OC)C(C(=O)NCCN1CCOCC1)C1c3ccccc3CCN1C2=O (centres undefined)	none
CCOC(=O)c1c(NC(=O)c2ccco2)sc2c1CCCC2	none (no result: M1 antagonist, mHtt clearance, M1 agonist)
CC1(C)CC(=O)c2cc(OCC(=O)NCCN3CCCc4ccccc43)ccc2O1	none (no result: mHtt clearance)
CCOC(=O)C1(c2nc(N)cs2)COC(=O)C1 (centres undefined)	none (no result: D1 mod, mHtt clearance, AP complement)
O=C(Nc1cccc(F)c1)c1c(F)c(F)c(F)c(F)c1F	M1 agonist 3.7 | M1 ag confirm inactive | M4 ag counter inactive
Cc1ccc(N=C2C(=S)N(c3ccc(C)cc3)C(=N)N2/N=C/c2ccc(Cl)cc2)cc1	none (no result: D1 mod, M1 antagonist, M1 agonist, AP complement)
CCCN1CCN(c2ncnc3c2nnn3Cc2ccccc2)CC1	none
CCOC(=O)C1CCCN(Cc2cc(OC)c(O)c(OC)c2)C1 (centres undefined)	M1 agonist 3.21 (no result: mHtt clearance) | M1 ag confirm 59.9 | M4 ag counter inactive
COc1cccc(N2CCN(C3CCCC(C)C3)CC2)c1 (centres undefined)	M1 agonist 3.58 | M1 ag confirm inactive | M4 ag counter inactive
Cc1ccc(Cl)cc1N1CCN(C(=O)c2cc3c(=O)n(C)c4ccccc4c3n2C)CC1	D1 mod -4.05, M1 agonist 7.39 | M1 ag confirm inactive | M4 ag counter inactive
C=CCn1c(=O)c2c(nc3n2CC(C)CN3c2cccc(OC)c2)n(C)c1=O (centres undefined)	M1 agonist 1.9 (no result: mHtt clearance) | M1 ag confirm inactive | M4 ag counter inconclusive
O=C(Cc1ccccc1)Nc1cccc(-c2nnc(-c3ccco3)o2)c1	M1 agonist 5.2 (no result: D1 mod) | M1 ag confirm inactive | M4 ag counter inactive
CN(C(=O)c1cnc(N2CCN(c3ncccn3)CC2)c2ccccc12)c1ccc(Cl)cc1	M1 agonist 5.32 | M1 ag confirm inactive | M4 ag counter inconclusive
Cc1ccc2cc(CN(CCCO)S(=O)(=O)c3cccc4nsnc34)c(=O)[nH]c2c1	none (no result: D1 mod, M1 antagonist, M1 agonist, AP complement)
O=C(CSc1ccc2nnc(-c3ccccn3)n2n1)NCc1ccco1	none
Cc1oc(-c2ccc(Cl)cc2)nc1CN1CCCC(C(=O)N2CCN(C(=O)c3ccco3)CC2)C1 (centres undefined)	D1 mod -3.3, M1 agonist 4 (no result: mHtt clearance) | M1 ag confirm inactive | M4 ag counter inactive
Cc1nn(Cc2ccc(C(=O)NC(C)(C)C)o2)c(C)c1Br	M1 agonist 3.92 (no result: mHtt clearance) | M1 ag confirm inactive | M4 ag counter inactive
Cc1ccc(-c2noc(CCC(=O)NCCCN3CCN(c4cccc(Cl)c4)CC3)n2)cc1	D1 mod -3.9, M1 antagonist -3.7, M1 agonist 4.4 | M1 ag confirm inconclusive | M4 ag counter inactive
O=C(C1CCCN(S(=O)(=O)c2cccc3cccnc23)C1)N1CCc2ccccc21 (centres undefined)	M1 agonist 3.13 | M1 ag confirm inconclusive | M4 ag counter inactive
N#Cc1ccccc1CSc1nc(N2CCCCC2)nc(N2CCCCC2)n1	mHtt clearance inconclusive, M1 agonist 7.45 | M1 ag confirm inactive | M4 ag counter inactive
CCC(=O)Nc1nonc1-c1nc2ccccc2n1Cc1cccc2ccccc12	none (no result: D1 mod, M1 antagonist, M1 agonist, AP complement)
Cn1c(C(=O)NC2CCCC2)cc2c(=O)n(C)c3ccccc3c21	M1 agonist 4.1 (no result: mHtt clearance) | M1 ag confirm -39 | M4 ag counter inactive
COc1ccc(CCNC(=O)COc2ccc(S(=O)(=O)N3CCOCC3)cc2)cc1	none (no result: mHtt clearance)
CCOC(=O)C1CCCN(CC(=O)NC2=Nc3ccccc3N=C(C)C2c2ccccc2)C1 (centres undefined)	M1 agonist 7.4 | M1 ag confirm -31 | M4 ag counter inactive
C=CCc1ccccc1OCC(O)CN1CCN(C(=O)OCC)CC1 (centres undefined)	M1 agonist 28 (no result: mHtt clearance) | M1 ag confirm 172 | M4 ag counter inactive
Cn1nc(CC(=O)Nc2ccc3c(c2)OCCO3)c2ccccc2c1=O	M1 agonist 4.5 (no result: mHtt clearance) | M1 ag confirm inactive | M4 ag counter inactive
CCOc1ccc2nc(N3CCC(C(=O)N4CCN(C(=O)c5ccco5)CC4)CC3)sc2c1	M1 agonist 2.83 (no result: mHtt clearance) | M1 ag confirm inconclusive | M4 ag counter inactive
COc1cc(NC(=O)c2cc(OC)c(OC)c(OC)c2)c(OC)cc1NC(=O)CN1CCCCC1	D1 mod -3.27, M1 agonist 3.91 (no result: mHtt clearance) | M1 ag confirm inconclusive | M4 ag counter inactive
O=C(c1nc(-c2ccccc2)n(-c2ccccc2)n1)N1CCN(S(=O)(=O)c2ccccc2)CC1	M1 antagonist -3.78, M1 agonist 3.84 (no result: mHtt clearance) | M1 ag confirm inactive | M4 ag counter inconclusive
CCC(=O)Nc1c(C#N)c2nc3ccccc3nc2n1-c1ccccc1C	none (no result: mHtt clearance)
COc1ccc(-c2nc(CSCC(=O)NCC3CCCO3)c(C)o2)cc1OC (centres undefined)	none

Screening results as filed in PubChem.
